Measured values published in ChEMBL document CHEMBL2417372, “Design, synthesis, and mechanism of action of 2-(3-hydroxy-5-methoxyphenyl)-6-pyrrolidinylquinolin-4-one as a potent anticancer lead” (Bioorg Med Chem Lett, 2013).

Legend:
Tubulin (Homo sapiens) [1] = biological target: T1, Tubulin (Homo sapiens) (UniProt P68371+Q9H4B7+P0DPH7+P68366+Q13509+Q71U36+P04350+Q3ZCM7+P07437+P68363+Q9BQE3+Q6PEY2+Q13885+Q9BVA1+Q9BUF5); experiment: Inhibition of tubulin polymerization in human NCI-H522 cells assessed as alpha-tubulin accumulation in cytoskeletal fraction after 24 hrs by Western blot analysis; type: cell-based
In short: (§1)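 NCI-H522 cells were exposed for 24 h to compound (10, 30 or 100 nM) or DMSO vehicle. They were then lysed 5 min at 37 °C in hypotonic buffer (1 mM MgCl2, 2 mM EGTA, 0.5% NP-40, protease inhibitors, 20 mM Tris-HCl pH 6.8) and centrifuged at 15,000 × g for 10 min at 25 °C. α- and β-tubulin were assessed in the cytoskeletal fraction.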

Tubulin (Homo sapiens) [2] = biological target: T1, Tubulin (Homo sapiens); experiment: Inhibition of tubulin polymerization in human NCI-H522 cells assessed as beta-tubulin accumulation in cytoskeletal fraction after 24 hrs by Western blot analysis; type: cell-based; in short: as §1
Tubulin (Sus scrofa) = Tubulin (Sus scrofa) (UniProt P02554+P02550); experiment: Inhibition of porcine brain tubulin polymerization measured every 30 seconds for 30 mins
Tubulin (Sus scrofa), sequence (P02550 whole entry, looked up): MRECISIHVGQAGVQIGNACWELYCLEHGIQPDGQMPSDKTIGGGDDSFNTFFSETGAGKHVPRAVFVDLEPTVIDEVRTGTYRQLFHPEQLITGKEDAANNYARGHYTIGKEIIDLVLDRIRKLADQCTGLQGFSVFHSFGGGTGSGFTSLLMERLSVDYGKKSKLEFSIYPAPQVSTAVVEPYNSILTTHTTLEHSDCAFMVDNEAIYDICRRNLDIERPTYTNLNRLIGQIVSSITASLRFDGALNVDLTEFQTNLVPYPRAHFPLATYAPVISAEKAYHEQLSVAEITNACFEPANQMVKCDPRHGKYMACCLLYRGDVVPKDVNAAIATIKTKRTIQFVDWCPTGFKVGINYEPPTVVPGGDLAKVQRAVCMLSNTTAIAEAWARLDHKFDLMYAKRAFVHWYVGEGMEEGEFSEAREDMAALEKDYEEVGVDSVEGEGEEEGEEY
Tubulin (Sus scrofa), sequence (P02554 whole entry, looked up): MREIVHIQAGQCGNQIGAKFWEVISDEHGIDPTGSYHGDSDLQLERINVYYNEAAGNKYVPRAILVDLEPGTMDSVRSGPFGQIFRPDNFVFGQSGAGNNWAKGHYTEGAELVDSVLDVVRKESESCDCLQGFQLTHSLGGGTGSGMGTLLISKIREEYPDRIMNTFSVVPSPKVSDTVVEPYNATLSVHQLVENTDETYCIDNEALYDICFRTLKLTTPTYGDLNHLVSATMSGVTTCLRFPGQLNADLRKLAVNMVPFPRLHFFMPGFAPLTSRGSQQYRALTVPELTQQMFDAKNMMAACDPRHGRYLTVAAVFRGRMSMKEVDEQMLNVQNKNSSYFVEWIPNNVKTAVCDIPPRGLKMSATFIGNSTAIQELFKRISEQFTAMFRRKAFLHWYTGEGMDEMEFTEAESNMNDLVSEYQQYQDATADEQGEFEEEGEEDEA

HL-60 = experiment: Cytotoxicity against human HL60 cells after 48 hrs; type: functional, cell-based; conditions: HL-60, 48 h
In short: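 MTT viability assay on log-phase cells at 37 °C, exposed to compound or DMSO vehicle for 48 h. MTT (1 mg/mL in PBS) was then added for 2 h, and absorbance was read at 570 nm with 630 nm correction. IC50 is the concentration giving 50% proliferation inhibition. Cells were cultured in 5% CO2: HL-60 in RPMI-1640 with 10% FBS; Hep3B in DMEM/F12 with 10% FBS; Detroit 551 in DMEM with 10% FBS.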

T47D = experiment: Cytotoxicity against human T47D cells after 48 hrs; type: functional
BT-549 = experiment: Cytotoxicity against human BT549 cells after 48 hrs; type: functional; conditions: BT-549, 48 h
MCF7 = experiment: Cytotoxicity against human MCF7 cells after 48 hrs; type: functional; conditions: MCF7, 48 h
UO-31 = experiment: Cytotoxicity against human UO31 cells after 48 hrs; type: functional; conditions: UO-31, 48 h
ACHN = experiment: Cytotoxicity against human ACHN cells after 48 hrs; type: functional
OVCAR-8 = experiment: Cytotoxicity against human OVCAR8 cells after 48 hrs; type: functional; conditions: OVCAR-8, 48 h
OVCAR-5 = experiment: Cytotoxicity against human OVCAR5 cells after 48 hrs; type: functional; conditions: OVCAR-5, 48 h
OVCAR-3 = experiment: Cytotoxicity against human OVCAR3 cells after 48 hrs; type: functional; conditions: OVCAR-3, 48 h
OVCAR-4 = experiment: Cytotoxicity against human OVCAR4 cells after 48 hrs; type: functional; conditions: OVCAR-4, 48 h
UACC-257 = experiment: Cytotoxicity against human UACC257 cells after 48 hrs; type: functional; conditions: UACC-257, 48 h
MDA-MB-435 = experiment: Cytotoxicity against human MDA-MB-435 cells after 48 hrs; type: functional; conditions: MDA-MB-435, 48 h
Malme-3M = experiment: Cytotoxicity against human MALME-3M cells after 48 hrs; type: functional
M14 = experiment: Cytotoxicity against human M14 cells after 48 hrs; type: functional; conditions: M14, 48 h
U-251 = experiment: Cytotoxicity against human U251 cells after 48 hrs; type: functional; conditions: U-251, 48 h
SNB-75 = experiment: Cytotoxicity against human SNB75 cells after 48 hrs; type: functional; conditions: SNB-75, 48 h
SNB-19 = experiment: Cytotoxicity against human SNB19 cells after 48 hrs; type: functional; conditions: SNB-19, 48 h
HT-29 = experiment: Cytotoxicity against human HT-29 cells after 48 hrs; type: functional; conditions: HT-29, 48 h
HCC 2998 = experiment: Cytotoxicity against human HCC2998 cells after 48 hrs; type: functional; conditions: HCC 2998, 48 h
HCT-116 = experiment: Cytotoxicity against human HCT116 cells after 48 hrs; type: functional; conditions: HCT-116, 48 h
COLO 205 = experiment: Cytotoxicity against human COLO205 cells after 48 hrs; type: functional; conditions: COLO 205, 48 h
NCI-H322M = experiment: Cytotoxicity against human NCI-H322M cells after 48 hrs; type: functional
NCI-H226 = experiment: Cytotoxicity against human NCI-H226 cells after 48 hrs; type: functional; conditions: NCI-H226, 48 h
HOP-92 = experiment: Cytotoxicity against human HOP92 cells after 48 hrs; type: functional; conditions: HOP-92, 48 h
HOP-62 = experiment: Cytotoxicity against human HOP62 cells after 48 hrs; type: functional; conditions: HOP-62, 48 h
RPMI-8226 = experiment: Cytotoxicity against human RPMI8226 cells after 48 hrs; type: functional; conditions: RPMI-8226, 48 h
[3] = read-out: pLC50 (the source's name) (converted)

COc1cc(O)cc(-c2cc(=O)c3cc(N4CCCC4)ccc3[nH]2)c1
inhibition (Tubulin (Homo sapiens) [1]): Dose-dependent effect | inhibition (Tubulin (Homo sapiens) [2]): Dose-dependent effect | inhibition (Tubulin (Sus scrofa)): Dose-dependent effect | IC50 (HL-60): 0.1 µM | GI50 (T47D): > 100 µM | CC50 (T47D; [3]): > 100 µM | TGI (T47D; read-out: pTGI): > 100 µM | GI50 (BT-549): 0.0372 µM | CC50 (BT-549; [3]): > 100 µM | TGI (BT-549; read-out: pTGI): > 100 µM | GI50 (MCF7): 0.0479 µM | CC50 (MCF7; [3]): > 100 µM | TGI (MCF7; read-out: pTGI): > 100 µM | GI50 (UO-31): 0.182 µM | CC50 (UO-31; [3]): > 100 µM | TGI (UO-31; read-out: pTGI): > 100 µM | GI50 (ACHN): 0.0776 µM | CC50 (ACHN; [3]): > 100 µM | TGI (ACHN; read-out: pTGI): > 100 µM | GI50 (OVCAR-8): 0.0389 µM | CC50 (OVCAR-8; [3]): > 100 µM | TGI (OVCAR-8; read-out: pTGI (converted)): 31.6 µM | GI50 (OVCAR-5): > 100 µM | CC50 (OVCAR-5; [3]): > 100 µM | TGI (OVCAR-5; read-out: pTGI): > 100 µM | GI50 (OVCAR-3; read-out: pGI50 (converted)): 0.0234 µM | CC50 (OVCAR-3; [3]): 6.46 µM | TGI (OVCAR-3; read-out: pTGI (converted)): 0.0891 µM | GI50 (OVCAR-4): 0.0977 µM | CC50 (OVCAR-4; [3]): > 100 µM | TGI (OVCAR-4; read-out: pTGI): > 100 µM | GI50 (UACC-257): 0.708 µM | CC50 (UACC-257; [3]): > 100 µM | TGI (UACC-257; read-out: pTGI): > 100 µM | GI50 (MDA-MB-435): 0.01 µM | TGI (MDA-MB-435; read-out: pTGI (converted)): 0.0295 µM | GI50 (Malme-3M): 0.0257 µM | CC50 (Malme-3M; [3]): > 100 µM | TGI (Malme-3M; read-out: pTGI): > 100 µM | GI50 (M14): 0.0302 µM | CC50 (M14; [3]): > 100 µM | TGI (M14; read-out: pTGI (converted)): 15.8 µM | GI50 (U-251): 0.0468 µM | CC50 (U-251; [3]): 87.1 µM | TGI (U-251; read-out: pTGI (converted)): 14.5 µM | GI50 (SNB-75): 0.0347 µM | CC50 (SNB-75; [3]): 77.6 µM | TGI (SNB-75; read-out: pTGI (converted)): 13.2 µM | GI50 (SNB-19): 0.0741 µM | CC50 (SNB-19; [3]): > 100 µM | TGI (SNB-19; read-out: pTGI): > 100 µM | GI50 (HT-29): 0.0759 µM | CC50 (HT-29; [3]): > 100 µM | TGI (HT-29; read-out: pTGI): > 100 µM | GI50 (HCC 2998): 0.0457 µM | CC50 (HCC 2998; [3]): > 100 µM | TGI (HCC 2998; read-out: pTGI): > 100 µM | GI50 (HCT-116): 0.0355 µM | CC50 (HCT-116; [3]): > 100 µM | TGI (HCT-116; read-out: pTGI): > 100 µM | GI50 (COLO 205): 0.0537 µM | TGI (COLO 205; read-out: pTGI (converted)): 0.219 µM | GI50 (NCI-H322M): 0.0724 µM | CC50 (NCI-H322M; [3]): > 100 µM | TGI (NCI-H322M; read-out: pTGI): > 100 µM | GI50 (NCI-H226): > 100 µM | CC50 (NCI-H226; [3]): > 100 µM | TGI (NCI-H226; read-out: pTGI): > 100 µM | GI50 (HOP-92): 30.9 µM | CC50 (HOP-92; [3]): > 100 µM | TGI (HOP-92; read-out: pTGI): > 100 µM | GI50 (HOP-62): 0.0513 µM | CC50 (HOP-62; [3]): > 100 µM | TGI (HOP-62; read-out: pTGI (converted)): 20.9 µM | GI50 (RPMI-8226): 0.468 µM | CC50 (RPMI-8226; [3]): > 100 µM | TGI (RPMI-8226; read-out: pTGI): > 100 µM
